We go through one compound from publication PMC6347715 (Proceedings of the National Academy of Sciences of the …, 2019).

For series [1], the system named is Wolbachia pipientis (wAlbB) in C6/36 cells. Briefly: Anti-Wolbachia cell-based assay. The following applies: C6/36, read-out: EC50 anti-Wolbachia, cell assay.
The test system of series [2] is Wolbachia within B. malayi mf. In words: B. malayi microfilaria time-kill assay. Format: cell-based, Brugia malayi. To be noted: drug concentration 10 times EC50; exposures 1, 2, 6 d. In outline:
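This is a time-kill variant of the 6-d B. malayi mf assay: 8,000 mf per well in supplemented RPMI at 37 °C, 5% CO2. Drug was removed by a wash step on the indicated exposure day. Wolbachia was then quantified by wsp/gst qPCR, with five replicates per time point per treatment. Results come from one experiment.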

Series [3] can be described thus: Aqueous solubility in pH 7.4 PBS buffer. The series is classed as physicochemical.
A short description of series [4]: Solubility in fasted state-simulated intestinal fluid. Format: physicochemical.
Series [5] can be described thus: pKa. Format: physicochemical.
The nature of series [6]: Permeability in LLC-PK1 cell assay. Format: in vitro ADME. The following applies: pig.
For series [7], the target named is P-gp (Homo sapiens, UniProt P08183). In words: P-gp-mediated efflux. The series is classed as in vitro ADME. To be noted: not told.
In series [8] the target is CYP2C9 (Homo sapiens, UniProt P11712). Briefly: CYP2C9 inhibition. Format: in vitro ADME.
Series [9] relates to CYP3A4. Briefly: CYP3A4 induction. To be noted: human. The series is classed as in vitro ADME.
Series [10] deals with CYP1A, CYP2C9, CYP2C19, CYP2D6, CYP3A. In words: Time-dependent inhibition of five major human CYP450 isoforms. The series is classed as in vitro ADME.
A short description of series [11]: Mouse PK in BALB/c mice. The following applies: in vivo.
Series [12] relates to Wolbachia within female B. malayi adult parasites. In words: Adult B. malayi SCID mouse model: Wolbachia load. The series is classed as in vivo, Brugia malayi. To be noted: 100 mg/kg, 7 d orally.
Series [13] relates to B. malayi. In words: Adult B. malayi SCID mouse model: parasitology readout. The series is classed as in vivo, Brugia malayi. The following applies: over the 6 wk of observation post treatment.
In series [14] the test system is Wolbachia in female adult L. sigmodontis. In words: L. sigmodontis gerbil model: Wolbachia load. Format: in vivo, Litomosoides sigmodontis. The following applies: 18 wk post treatment. In outline: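 Female gerbils aged 6–8 wk were infected by exposure to Ornithonyssus bacoti mites carrying L. sigmodontis L3. Treatment started 13 wk after infection, with animals randomised into groups of n = 5–9. Test compound in PEG300/propylene glycol/water (55/25/20) was given by oral gavage at 2.5 mL/kg. At necropsy 18 wk after treatment start, worms were recovered from the serous cavities. Wolbachia was measured by ftsZ qPCR in 5–20 individual female worms. Groups were compared with untreated controls by Kruskal–Wallis with Dunn's test.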

The subject of series [15] is L. sigmodontis. Briefly: L. sigmodontis gerbil model: parasitology readout. Format: in vivo, Litomosoides sigmodontis. In outline:
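Gerbils were infected with L. sigmodontis via mites and given oral treatment from 13 wk post infection. Starting at 12 wk post infection, 10 µL of saphenous-vein blood was taken every two weeks and diluted in 300 µL Hinkelmann solution. Samples were centrifuged at 400 × g for 5 min, and the pellet was resuspended in 1 mL. Total mf were counted microscopically in a Sedgewick Rafter chamber, with follow-up to 18 wk after treatment start.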

Series [16] in a line: Ames test. (The Ames test uses bacterial strains that need an amino acid and regain growth without it when mutated back.)

In brackets after ≈: the same amount, converted by molar mass. Bounds are passed on as bounds.

Chain of CYP2C9 (P11712 whole entry): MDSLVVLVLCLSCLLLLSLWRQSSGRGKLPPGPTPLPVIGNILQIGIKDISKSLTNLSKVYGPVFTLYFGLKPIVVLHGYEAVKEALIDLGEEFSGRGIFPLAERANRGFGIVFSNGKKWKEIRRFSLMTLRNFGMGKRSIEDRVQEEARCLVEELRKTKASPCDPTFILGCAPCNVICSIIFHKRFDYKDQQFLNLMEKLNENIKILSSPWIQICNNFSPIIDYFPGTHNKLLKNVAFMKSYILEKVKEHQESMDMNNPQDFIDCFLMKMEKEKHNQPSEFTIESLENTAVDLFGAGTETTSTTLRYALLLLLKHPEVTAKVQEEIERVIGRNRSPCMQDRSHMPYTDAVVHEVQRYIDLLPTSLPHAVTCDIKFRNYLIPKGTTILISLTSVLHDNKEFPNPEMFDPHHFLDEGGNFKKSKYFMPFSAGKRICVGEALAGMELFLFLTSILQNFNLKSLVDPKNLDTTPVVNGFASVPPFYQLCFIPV
Chain of P-gp (P08183 whole entry): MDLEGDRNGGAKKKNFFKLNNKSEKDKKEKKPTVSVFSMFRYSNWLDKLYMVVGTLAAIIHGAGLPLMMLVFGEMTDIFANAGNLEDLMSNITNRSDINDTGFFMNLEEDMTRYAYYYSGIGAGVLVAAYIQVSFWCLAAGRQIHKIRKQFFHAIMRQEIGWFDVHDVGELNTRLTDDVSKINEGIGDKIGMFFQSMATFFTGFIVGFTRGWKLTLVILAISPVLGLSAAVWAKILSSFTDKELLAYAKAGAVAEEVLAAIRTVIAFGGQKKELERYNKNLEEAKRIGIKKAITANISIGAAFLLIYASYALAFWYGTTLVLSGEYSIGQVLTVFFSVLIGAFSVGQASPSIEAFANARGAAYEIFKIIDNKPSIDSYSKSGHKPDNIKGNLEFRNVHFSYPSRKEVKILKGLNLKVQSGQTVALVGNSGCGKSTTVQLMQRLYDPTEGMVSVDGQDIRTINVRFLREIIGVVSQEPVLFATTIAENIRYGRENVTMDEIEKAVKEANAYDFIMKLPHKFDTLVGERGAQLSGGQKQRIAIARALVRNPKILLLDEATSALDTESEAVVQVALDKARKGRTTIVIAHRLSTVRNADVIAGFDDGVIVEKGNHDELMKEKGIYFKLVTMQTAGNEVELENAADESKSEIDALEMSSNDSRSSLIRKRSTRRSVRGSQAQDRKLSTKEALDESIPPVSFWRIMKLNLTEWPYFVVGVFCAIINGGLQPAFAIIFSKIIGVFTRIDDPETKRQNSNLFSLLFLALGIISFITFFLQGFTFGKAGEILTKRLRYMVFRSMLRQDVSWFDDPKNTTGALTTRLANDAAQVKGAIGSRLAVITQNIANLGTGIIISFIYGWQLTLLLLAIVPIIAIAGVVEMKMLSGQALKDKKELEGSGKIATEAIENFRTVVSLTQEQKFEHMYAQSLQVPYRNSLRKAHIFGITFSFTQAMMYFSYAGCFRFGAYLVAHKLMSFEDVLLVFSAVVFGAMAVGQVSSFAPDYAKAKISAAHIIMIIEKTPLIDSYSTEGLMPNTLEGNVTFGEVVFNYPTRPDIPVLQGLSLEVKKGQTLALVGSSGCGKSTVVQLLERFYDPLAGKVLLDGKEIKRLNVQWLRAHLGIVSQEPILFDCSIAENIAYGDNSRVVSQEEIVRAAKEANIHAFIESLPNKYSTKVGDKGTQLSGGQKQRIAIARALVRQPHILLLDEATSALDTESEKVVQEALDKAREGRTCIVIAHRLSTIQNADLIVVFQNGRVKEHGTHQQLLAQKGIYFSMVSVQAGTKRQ

Usually EC50 stands for the midpoint of the concentration-response curve. What is called solubility is the dissolved amount per volume that the medium holds. Low values mean little dissolved substance, high ones much dissolved substance. One may read the pKa as the negative logarithm of the acid dissociation constant. A higher pKa goes with a weaker acid or stronger base. The term Papp denotes a coefficient for how fast a substance crosses the barrier. The low end stands for slow passage, the high end for fast passage. As usually defined, the efflux ratio is the permeability from basolateral to apical divided by that in the opposite direction, in the common usage. The term IC50 denotes the concentration that gives 50% inhibition. A high value points to lower potency. The term bioavailability denotes the share of a dose that reaches the circulation, judged against a reference dose that is usually intravenous. For orientation: clearance means the rate of elimination divided by the concentration. Read a high clearance as efficient removal. In the case of `C[C@H]1COCCN1c1nc(NCc2cccnc2C(F)(F)F)c2cccnc2n1` [AWZ1066S, (S)-2-(3-methylmorpholino)-N-((2-(trifluoromethyl)pyridin-3-yl)methyl)pyrido[2,3-d]pyrimidin-4-amine], the 50% effective concentration (EC50) in series [1] amounted to 0.0025 ± 0.0004 µM. The “drug exposure needed for maximum reduction of Wolbachia” value in series [2] turned out to be 1 days. Moreover, the solubility was 238 µM (≈ 96.2 µg/mL) in series [3] and 560 µg/mL (≈ 1380 µM) in series [4]. Further, the pKa in series [5] was 5.6. The same compound displayed a Papp in [6] of 7.4 ×10⁻⁶ cm/s. The efflux ratio in series [7] turned out to be 7.8. The half-maximal inhibitory concentration (IC50) in series [8] was 9.7 µM; in series [9] it was 37 µM. Moreover, the time-dependent inhibition entry in [10] is “does not show any time-dependent inhibition”. The same compound gave a bioavailability in series [11] (BALB/c SCID, po) of 54 to 91%. The compound further had a clearance in [11] (iv, 5 mg/kg, total clearance, dosed intravenously) of 7.83 mL/min/kg. Further, in series [12], the “Wolbachia reduction compared with the vehicle group” value came out at 98%. Besides, in series [13], the “mice in which release of mf was completely prevented” value is 9/10. In addition, the “Wolbachia load reduction compared with control untreated animals” value in series [14] (50 mg/kg orally twice daily 7 d) and in [14] (100 mg/kg orally twice daily 7 d) was above 99% each time. Moreover, the “time from which peripheral blood microfilaremia began to decline” value in series [15] (7-d treatment) worked out at 6 wk post treatment. Besides, in series [15] (7-d treatment groups, sustained until 18 wk), the “time from which amicrofilaremia was evident” value was found to be 14 wk post treatment. The Ames test result in [16] is recorded as “negative”.
